Converted amounts (≈) assume the structure as drawn.
Legend:
[1] = Intrinsic clearance in rat liver microsomes at 1 uM measured up to 30 mins in presence of NADPH by HPLC analysis; format: ADME, microsome; settings: read-out: CLH
How it was run: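 Compound at 1 µM final was incubated with human or rat liver microsomes (0.5 mg protein/mL) in Tris buffer at 37 °C, started with NADPH (2 mM). Samples were quenched in cold ACN with indomethacin internal standard at 0, 5, 15 and 30 min (RLM) or 0, 15, 30 and 60 min (HLM) and analysed by HPLC. CLint = first-order degradation rate constant / microsomal protein concentration.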

[2] = Solubility of the compound; format: physicochemical
[3] = Volume of distribution at steady state in Sprague-Dawley rat plasma at 1 mg/kg, iv administered as single dose by LC-MS/MS analysis; format: ADME, organism-based; settings: read-out: Vdss
How it was run: (§1)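 Male SD rats (200-250 g), not fasted, n=3, given a single 1 mg/kg IV dose in NMP:PEG400:water (5:35:65) via jugular/femoral vein catheters. Blood was taken from pre-dose to 24 h (0.033–24 h). Plasma was protein-precipitated with acetonitrile containing internal standard and quantified by LC-MS/MS against 0.5–2000 ng/mL standards.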

[4] = Cmax in Sprague-Dawley rat plasma at 1 mg/kg, po administered as single dose by LC-MS/MS analysis; format: ADME, organism-based; design: dose 1 mg/kg, route oral
How it was run: (§2)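 Non-fasted male SD rats (200-250 g, n=3) received a single oral 1 mg/kg dose in NMP:PEG400:water (5:35:65). Femoral-vein blood was sampled pre-dose and at 0.25–24 h. Plasma was extracted with acetonitrile plus internal standard and analysed by LC-MS/MS over a 0.5–2000 ng/mL calibration range.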

[5] = Oral bioavailability in Sprague-Dawley rat plasma at 1 mg/kg administered as single dose by LC-MS/MS analysis; format: ADME, organism-based; how it was run: as §2
[6] = test system: Plasma; test: Drug uptake in Sprague-Dawley rat plasma at 1 mg/kg, po administered as single dose by LC-MS/MS analysis; format: ADME, organism-based; settings: read-out: Cp, in vivo
How it was run: (§3)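 Male SD rats got a single 1 mg/kg oral dose in NMP:PEG400:water (5:35:65). Total brain, CSF and plasma levels were then measured.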

[7] = test system: Rattus norvegicus; test: Clearance in Sprague-Dawley rat plasma at 1 mg/kg, iv administered as single dose by LC-MS/MS analysis relative to hepatic blood flow; format: ADME, organism-based; settings: in vivo
[8] = test system: Cerebrospinal fluid; test: Drug uptake in Sprague-Dawley rat cerebrospinal fluid at 1 mg/kg, po administered as single dose by LC-MS/MS analysis; format: ADME, organism-based; settings: in vivo, read-out: Drug uptake; how it was run: as §3
[9] = Elimination half life in Sprague-Dawley rat plasma at 1 mg/kg, iv administered as single dose by LC-MS/MS analysis; format: ADME, organism-based; settings: read-out: beta t1/2 (converted); how it was run: as §1
[10] = Clearance in Sprague-Dawley rat plasma at 1 mg/kg, iv administered as single dose by LC-MS/MS analysis; format: ADME, organism-based; how it was run: as §1
[11] = AUC (0 to infinity) in Sprague-Dawley rat plasma at 1 mg/kg, iv administered as single dose by LC-MS/MS analysis; format: ADME, organism-based; design: dose 1 mg/kg, time infinity, route intravenous; how it was run: as §1
[12] = test system: Brain; test: Drug uptake in Sprague-Dawley rat brain at 1 mg/kg, po administered as single dose by LC-MS/MS analysis; format: ADME, organism-based; settings: in vivo, read-out: Drug uptake; how it was run: as §3
[13] = Tmax in Sprague-Dawley rat plasma at 1 mg/kg, po administered as single dose by LC-MS/MS analysis; format: ADME, organism-based; how it was run: as §2
[14] = AUC (infinity) in Sprague-Dawley rat plasma at 1 mg/kg, po administered as single dose by LC-MS/MS analysis; format: ADME, organism-based; design: dose 1 mg/kg, time infinity, route oral; how it was run: as §2

| Structure (SMILES) | microsomal CLint at 1 µM [1] | solubility [2] | other results |
| --- | --- | --- | --- |
| Cc1cc([C@H]2CN(C(=O)c3ccc(F)c(Br)c3)CC(F)(F)C2)n2ncnc2n1 | 17.3 µL/min/mg |  |  |
| O=C(Nc1ccc2c(c1)CCC2)C1CCCN(c2cc(C(F)(F)F)nc3ncnn23)C1 (centres undefined) | 94.1 µL/min/mg | 29 µg/mL (≈ 67.4 µM) |  |
| Cc1cc(N2CCCC(C(=O)Nc3ccc4c(c3)CCC4)C2)n2ncnc2n1 (centres undefined) | 67.9 µL/min/mg | 49 µg/mL (≈ 130 µM) |  |
| Cc1cc([C@@H]2CN(C(=O)c3cc(C)c(F)c(F)c3)CC(F)(F)C2)n2ncnc2n1 | 52.2 µL/min/mg |  |  |
| COc1ccc(C(=O)N2CC(c3cc(C)nc4ncnn34)CC(F)(F)C2)cc1C (racemic) | 67.7 µL/min/mg |  |  |
| Cc1cc(C2CN(C(=O)c3ccc4ccccc4c3)CC(F)(F)C2)n2ncnc2n1 (racemic) | 78.8 µL/min/mg |  |  |
| Cc1cc(C2CCCN(C(=O)c3ccc4ccccc4c3)C2)n2ncnc2n1 (racemic) | 85.6 µL/min/mg | 37 µg/mL (≈ 99.6 µM) |  |
| Cc1cc(C2CCCN(C(=O)c3ccc4c(c3)OCC4)C2)n2ncnc2n1 (centres undefined) | 21.7 µL/min/mg | 36 µg/mL (≈ 99.1 µM) |  |
| Cc1cc([C@@H]2CCCN(C(=O)c3ccc4ccccc4c3)C2)n2ncnc2n1 | 41.4 µL/min/mg | 37 µg/mL (≈ 99.6 µM) |  |
| Cc1cc([C@@H]2CN(C(=O)c3ccc(F)c(Br)c3)CC(F)(F)C2)n2ncnc2n1 | 25.7 µL/min/mg |  | Vd [3]: 0.98 L/kg; Cmax [4]: 201 ng/mL; bioavailability [5]: 87%; concentration [6]: 204 nM; CL [7]: 50%; concentration [8]: 15 nM; half-life [9]: 60.6 min; clearance [10]: 32.8 mL/min/kg; AUC(0-inf) [11]: 508 ng·h/mL; concentration [12]: 66 nM; Tmax [13]: 40.2 min; AUC(0-inf) [14]: 442 ng·h/mL |
| Cc1cc(C2CCCN(C(=O)c3ccc(F)c(C)c3)C2)n2ncnc2n1 (centres undefined) | 33.5 µL/min/mg | 35 µg/mL (≈ 99 µM) |  |
| O=C(Nc1ccc2c(c1)CCC2)C1CCCN(c2ccnc3ncnn23)C1 (centres undefined) | 76.2 µL/min/mg | 47 µg/mL (≈ 130 µM) |  |
| COc1ccc(C(=O)N2CCCC(c3cc(C)nc4ncnn34)C2)cc1C (centres undefined) | 30.2 µL/min/mg | 36 µg/mL (≈ 98.5 µM) |  |
| Cc1cc(N2CCCC(C(=O)Nc3ccc4ccccc4c3)C2)n2ncnc2n1 (centres undefined) | 53.4 µL/min/mg | 13 µg/mL (≈ 33.6 µM) |  |
| Cc1cc(C2CCCN(C(=O)c3ccc4c(c3)CCC4)C2)n2ncnc2n1 (centres undefined) | 83.9 µL/min/mg | 47 µg/mL (≈ 130 µM) |  |
| Cc1cc([C@H]2CCCN(C(=O)c3ccc4ccccc4c3)C2)n2ncnc2n1 | 124 µL/min/mg | 37 µg/mL (≈ 99.6 µM) |  |
| Cc1cc(C2CCCN(C(=O)c3ccc4ncccc4c3)C2)n2ncnc2n1 (centres undefined) | 6.3 µL/min/mg | 47 µg/mL (≈ 126 µM) |  |
| Cc1cc([C@@H]2CN(C(=O)c3ccc(F)c(C4CC4)c3)CC(F)(F)C2)n2ncnc2n1 | 162 µL/min/mg |  |  |
| COc1cc(Cl)ccc1NC(=O)C1CCCN(c2cc(C)nc3ncnn23)C1 (centres undefined) | 78.9 µL/min/mg | 45 µg/mL (≈ 112 µM) |  |
